# Entries after “also recorded” stand apart in the source; their conditions may differ.
# Assays:
# [1] = system: human β-globin thalassemic intron 2 mutated splice site at nucleotide 705 (pLuc705 cells); assay: Nuclear activity assay; assay type: cell-based; settings: 24 h; for luciferase activity compared with conjugates with 8 and 7 repeats: 10 μM; for luciferase activity in 60% serum: 60% serum-containing medium; for reduction of luciferase activity in 10% serum: versus 0% serum, R9−PMO data not shown; for luciferase activity over the background: 1 μM, OptiMEM with or without 10% serum, RLU per microgram protein; for relative nuclear antisense activity in the oligoarginine, RX, RXR and RB panels: 1 and 5 μM
# Outline: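 Splice-correction luciferase assay in pLuc705 cells, seeded 20 h before at 30 000 cells/well. Cells washed, then treated 24 h with conjugate at 1, 5 or 10 μM in OptiMEM with 0, 10, 30 or 60% serum. Lysed 30 min at 4°C, clarified at 1000g, and luminescence read after adding luciferase reagent. RLU normalised per μg protein (BCA). Mean ± SD of 6–9 points, three independent experiments.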
# pLuc705 cells [2] = assay: Cell uptake assay; assay type: cell-based, human; settings: 2 μM, media containing 30 and 60% serum
# Outline: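 pLuc705 cells (HeLa stably carrying luciferase interrupted by β-globin intron 2 with mutated splice site at 705) seeded 20 h before at 100 000 cells/well. Treated 24 h with 2 μM 3′-carboxyfluorescein-tagged conjugate in OptiMEM with 0, 10, 30 or 60% serum. Trypsin 10 min at 37°C strips membrane-bound material, then cells are washed and analysed by flow cytometry. Mean fluorescence ± SD, six points, two independent experiments.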
# pLuc705 cells [3] = assay: MTT cell viability assay; assay type: cell-based, human; settings: for inhibition of cell proliferation by monomers: 500 μM each, individually or in combination
# Outline: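 pLuc705 cells seeded 20 h before at 9000 cells/well. Exposed 24 h to 0, 2, 10, 20, 40 or 60 μM conjugate in OptiMEM with 10% serum; arginine and X monomers given at 500 μM alone or combined. Phase images taken first, then MTT at 0.5 mg/ml final for 4 h at 37°C and DMSO/0.01M HCl 10 min. A540 read; % viability relative to mean of untreated wells; six points, two experiments.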
# pLuc705 cells [4] = assay: Microscopic images of treated cells; assay type: cell-based, human; settings: 60 μM, OptiMEM with 10% serum, 24 h, ×100
# Outline: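 pLuc705 cells seeded at 9000 cells/well 20 h before treatment, then exposed 24 h to conjugate or vehicle in OptiMEM with 10% serum. Phase-contrast images were taken directly in culture medium on an inverted microscope, before the MTT read-out on the same wells.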
# pLuc705 cells [5] = assay: Propidium iodide membrane integrity; assay type: cell-based, human; settings: for membrane damage / PI histogram shift with 0.5 or 5 h treatment: 60 μM, 0.5 and 5 h; for effect of addition of 10% serum on membrane toxicity: (RX)8−PMO data not shown; for effect on membrane integrity at higher concentrations: up to 60 µM tested
# [6] = system: fresh rat red blood cells; assay: Hemolysis assay; assay type: cell-based; settings: 60 μM, 1 h at 37°C, hemoglobin release (absorbance at 540 nm); four data points from two independent experiments
# Outline: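 Fresh rat blood red cells exposed 1 h at 37°C to conjugate at 60 μM, with PBS as background and 0.005% TX-100 as positive control. Released hemoglobin read as absorbance at 540 nm. Mean ± SD of four data points from two independent experiments.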
# [7] = cited from earlier work
# human liver HepG2 cells = assay: MTT toxicity in HepG2 cells; assay type: cell-based; settings: up to 60 μM, data not shown
# Outline: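 HepG2 cells kept in RPMI 1640 with 2 mM L-glutamine, 100 U/ml penicillin and 10% FBS at 37°C, 5% CO2. Treatments were in OptiMEM with or without FBS. MTT added to a final 0.5 mg/ml for 4 h at 37°C. Most of the medium was replaced with DMSO containing 0.01M HCl for 10 min at 37°C. A540 was normalized to the mean of untreated wells.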
compound,measurement,setting,value
RXRXRXRXRXB [(RX)5−PMO],luciferase activity compared with conjugates with 8 and 7 repeats,[1],much lower luciferase activity
RXRRXRRXRRXRXB [(RXR)4−PMOF],effect of higher serum concentrations on uptake,pLuc705 cells [2],decreased
RRRRRRRRRXB [R9−PMO],luciferase activity in 60% serum,[1],no activity
same,reduction of luciferase activity in 10% serum,[1],approximately 30%
RRRRRRRRXB [R8−PMO],luciferase activity in 60% serum,[1],no activity
same,reduction of luciferase activity in 10% serum,[1],approximately 30%
CC(=O)N[C@@H](CCCNC(=N)N)C(=O)NCCCCCC(=O)N[C@@H](CCCNC(=N)N)C(=O)NCCCCCC(=O)N[C@@H](CCCNC(=N)N)C(=O)NCCCCCC(=O)N[C@@H](CCCNC(=N)N)C(=O)NCCCCCC(=O)N[C@@H](CCCNC(=N)N)C(=O)NCCCCCC(=O)N[C@@H](CCCNC(=N)N)C(=O)NCCCCCC(=O)N[C@@H](CCCNC(=N)N)C(=O)NCCCCCC(=O)N[C@@H](CCCNC(=N)N)C(=O)NCCCCCC(=O)NCCC(=O)N1CCN(P(=O)(OC[C@@H]2CN(P(=O)(OC[C@@H]3CN(P(=O)(OC[C@@H]4CN(P(=O)(OC[C@@H]5CN(P(=O)(OC[C@@H]6CN(P(=O)(OC[C@@H]7CN(P(=O)(OC[C@@H]8CN(P(=O)(OC[C@@H]9CN(P(=O)(OC[C@@H]%10CN(P(=O)(OC[C@@H]%11CN(P(=O)(OC[C@@H]%12CN(P(=O)(OC[C@@H]%13CN(P(=O)(OC[C@@H]%14CN(P(=O)(OC[C@@H]%15CN(P(=O)(OC[C@@H]%16CN(P(=O)(OC[C@@H]%17CN(P(=O)(OC[C@@H]%18CN(P(=O)(OC[C@@H]%19CN(C(C)=O)C[C@H](n%20cnc%21c(N)ncnc%21%20)O%19)N(C)C)C[C@H](n%19ccc(N)nc%19=O)O%18)N(C)C)C[C@H](n%18cnc%19c(N)ncnc%19%18)O%17)N(C)C)C[C@H](n%17cc(C)c(=O)[nH]c%17=O)O%16)N(C)C)C[C@H](n%16cc(C)c(=O)[nH]c%16=O)O%15)N(C)C)C[C@H](n%15cnc%16c(=O)[nH]c(N)nc%16%15)O%14)N(C)C)C[C@H](n%14cnc%15c(N)ncnc%15%14)O%13)N(C)C)C[C@H](n%13ccc(N)nc%13=O)O%12)N(C)C)C[C@H](n%12cc(C)c(=O)[nH]c%12=O)O%11)N(C)C)C[C@H](n%11ccc(N)nc%11=O)O%10)N(C)C)C[C@H](n%10ccc(N)nc%10=O)O9)N(C)C)C[C@H](n9cnc%10c(N)ncnc%109)O8)N(C)C)C[C@H](n8cc(C)c(=O)[nH]c8=O)O7)N(C)C)C[C@H](n7cc(C)c(=O)[nH]c7=O)O6)N(C)C)C[C@H](n6ccc(N)nc6=O)O5)N(C)C)C[C@H](n5cc(C)c(=O)[nH]c5=O)O4)N(C)C)C[C@H](n4ccc(N)nc4=O)O3)N(C)C)C[C@H](n3ccc(N)nc3=O)O2)N(C)C)CC1 (some centres unmarked) [(RX)8−PMO],luciferase activity over the background,[1],10–15 fold
same,relative nuclear activity at 2 μM,"[1]; 2 μM, OptiMEM with 10% serum, eleven conjugates with 0-8 X compared",highest activity
same,change of luciferase activity on addition of 10% serum,[1]; 5 μM,nearly doubled
same,relative nuclear activity at 5 μM,"[1]; 5 μM, OptiMEM with 10% serum, eleven conjugates with 0-8 X compared",highest activities
same,"relative nuclear antisense activity in the oligoarginine, RX, RXR and RB panels",[1],highest nuclear antisense activities
same,cell viability,"pLuc705 cells [3]; 60 μM, OptiMEM with 10% serum, 24 h, mean of six data points",40%
same,appearance of treated cells (microscopic images),pLuc705 cells [4],rounded and detached from the culture well
same,membrane damage / PI histogram shift with 0.5 or 5 h treatment,pLuc705 cells [5],little immediate membrane damage
same,effect of addition of 10% serum on membrane toxicity,pLuc705 cells [5]; 24 h,significantly reduced membrane toxicity
same,effect on membrane integrity at higher concentrations,pLuc705 cells [5],significantly affect membrane integrity
same,hemolytic activity,[6],compatible with red blood cells
same,stability (of the peptide portion) in cells,[7],completely degraded
RBRBRBRBRBB [(RB)5−PMO],luciferase activity compared with conjugates with 8 and 7 repeats,[1],much lower luciferase activity
RXRRXRRXRRXRXB [(RXR)4−PMO],luciferase activity over the background,[1],10–15 fold
same,change of luciferase activity on addition of 10% serum,[1]; 5 μM,nearly doubled
same,"relative nuclear antisense activity in the oligoarginine, RX, RXR and RB panels",[1],highest nuclear antisense activities
same,toxicity in HepG2 cells,human liver HepG2 cells,dose-dependent inhibition of cell proliferation
same,appearance of treated cells (microscopic images),pLuc705 cells [4],rounded and detached from the culture well
same,membrane damage / PI histogram shift with 0.5 or 5 h treatment,pLuc705 cells [5],slight shift towards the PI+ region; also recorded: little immediate membrane damage
same,cells in the PI+ region,"pLuc705 cells [5]; 60 µM, 24 h, serum-free medium, flow cytometry",57%
same,effect of addition of 10% serum on membrane toxicity,pLuc705 cells [5]; 24 h,significantly reduced membrane toxicity
same,effect on membrane integrity at higher concentrations,pLuc705 cells [5],significantly affect membrane integrity
same,hemolytic activity,[6],compatible with red blood cells
RBRBRBB [(RB)3−PMO],luciferase activity compared with conjugates with 8 and 7 repeats,[1],much lower luciferase activity
"NCCCCCC(=O)O [X, 6-aminohexanoic acid]",inhibition of cell proliferation by monomers,pLuc705 cells [3],no inhibition of cell proliferation
RBRBRBRBRBRBRBRBB [(RB)8−PMO],change of luciferase activity on addition of 10% serum,[1]; 5 μM,nearly doubled
same,stability (of the peptide portion) in cells,[7],only partially degraded
N=C(N)NCCC[C@H](N)C(=O)O [arginine],inhibition of cell proliferation by monomers,pLuc705 cells [3],no inhibition of cell proliferation
RXRXRXB [(RX)3−PMO],luciferase activity compared with conjugates with 8 and 7 repeats,[1],much lower luciferase activity

# Source: paper PMC1976451 (Nucleic Acids Research, 2007)
